# Tests used:
# [1] = Stability in rat plasma assessed as compound remaining at 50 uM at 37 degC after 60 mins by LC-MS/MS method; type: ADME, cell-free; details: read-out: Stability
# Summary of the method: (§1)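 Prodrugs were incubated in rat or human plasma for 60 min. Disappearance of prodrug and concomitant appearance of ertapenem were followed by LC-MS/MS, and in selected cases monoesters from partial hydrolysis were also monitored. Ertapenem itself was incubated the same way as a control.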
# [2] = Stability in human plasma assessed as compound remaining at 50 uM at 37 degC after 60 mins by LC-MS/MS method; type: ADME, cell-free; details: read-out: Stability; summary of the method: as §1
# [3] = Stability in pH 2.0 simulated gastric fluid assessed as compound degradation to beta-lactam ring open products at 1 uM after 60 mins by LC-MS/MS method; type: ADME; details: read-out: Drug degradation
# Summary of the method: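 Incubation was in simulated gastric fluid (SGF, pH 2.0) for 60 min, with loss to the β-lactam ring-opened product measured by LC-MS/MS.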
# [4] = Stability in pH 6.5 simulated gastrointestinal fluid assessed as compound remaining at 50 uM after 3 hrs by LC-MS/MS method; type: ADME; details: read-out: Stability
# Summary of the method: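 Compounds at 50 μM were incubated in fasted-state simulated intestinal fluid (FaSSIF, pH 6.5) for over 3 h. Percent remaining was determined by LC-MS/MS.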
# [5] = Stability in pH 7.4 phosphate buffer assessed as compound remaining at 50 uM after 3 hrs by LC-MS/MS method; type: physicochemical; details: read-out: Stability
SMILES,"remaining at 1 h, 50 µM [1] [%]","remaining at 1 h, 50 µM [2] [%]","degraded at 1 h, 1 µM [3] [%]","remaining at 3 h, 50 µM [4] [%]","remaining at 3 h, 50 µM [5] [%]"
C[C@@H](O)[C@H]1C(=O)N2C(C(=O)OCOC(=O)C(C)(C)C)=C(S[C@@H]3CN[C@H](C(=O)Nc4cccc(C(=O)O)c4)C3)[C@H](C)[C@H]12,0,45,> 25,> 95,> 95
CCC(CC)C(=O)OCOC(=O)C1=C(S[C@@H]2CN[C@H](C(=O)Nc3cccc(C(=O)OCOC(=O)C(CC)CC)c3)C2)[C@H](C)[C@@H]2[C@@H]([C@@H](C)O)C(=O)N12,3,83,> 25,> 95,> 95
CCC(CC)C(=O)OCOC(=O)C1=C(S[C@@H]2CN[C@H](C(=O)Nc3cccc(C(=O)O)c3)C2)[C@H](C)[C@@H]2[C@@H]([C@@H](C)O)C(=O)N12,0,82,> 25,> 95,> 95
C[C@@H](O)[C@H]1C(=O)N2C(C(=O)OCOC(=O)C3CCCCC3)=C(S[C@@H]3CN[C@H](C(=O)Nc4cccc(C(=O)OCOC(=O)C5CCCCC5)c4)C3)[C@H](C)[C@H]12,10,60,> 25,> 95,> 95
C[C@@H](O)[C@H]1C(=O)N2C(C(=O)OCOC(=O)OC(C)(C)C)=C(S[C@@H]3CN[C@H](C(=O)Nc4cccc(C(=O)OCOC(=O)OC(C)(C)C)c4)C3)[C@H](C)[C@H]12,8,67,> 25,> 95,> 95
CC(C)OC(=O)OCOC(=O)C1=C(S[C@@H]2CN[C@H](C(=O)Nc3cccc(C(=O)OCOC(=O)OC(C)C)c3)C2)[C@H](C)[C@@H]2[C@@H]([C@@H](C)O)C(=O)N12,3,28,> 25,> 95,> 95
CC(C)OC(=O)OCOC(=O)C1=C(S[C@@H]2CN[C@H](C(=O)Nc3cccc(C(=O)O)c3)C2)[C@H](C)[C@@H]2[C@@H]([C@@H](C)O)C(=O)N12,0,62,> 25,> 95,> 95
C[C@@H](O)[C@H]1C(=O)N2C(C(=O)OCOC(=O)OC3CCCCC3)=C(S[C@@H]3CN[C@H](C(=O)Nc4cccc(C(=O)OCOC(=O)OC5CCCCC5)c4)C3)[C@H](C)[C@H]12,10,96,> 25,> 95,> 95
C[C@@H](O)[C@H]1C(=O)N2C(C(=O)OCOC(=O)OC3CCCCC3)=C(S[C@@H]3CN[C@H](C(=O)Nc4cccc(C(=O)O)c4)C3)[C@H](C)[C@H]12,0,46,> 25,> 95,> 95
CCOC(=O)OCOC(=O)C1=C(S[C@@H]2CN[C@H](C(=O)Nc3cccc(C(=O)OCOC(=O)OCC)c3)C2)[C@H](C)[C@@H]2[C@@H]([C@@H](C)O)C(=O)N12,0,1,> 25,> 95,> 95
CCOC(=O)OCOC(=O)C1=C(S[C@@H]2CN[C@H](C(=O)Nc3cccc(C(=O)O)c3)C2)[C@H](C)[C@@H]2[C@@H]([C@@H](C)O)C(=O)N12,0,10,> 25,> 95,> 95
CCOC(=O)c1cccc(NC(=O)[C@@H]2C[C@H](SC3=C(C(=O)O)N4C(=O)[C@H]([C@@H](C)O)[C@H]4[C@H]3C)CN2)c1,–,–,> 25,> 95,> 95
CC(C)OC(=O)C1=C(S[C@@H]2CN[C@H](C(=O)Nc3cccc(C(=O)O)c3)C2)[C@H](C)[C@@H]2[C@@H]([C@@H](C)O)C(=O)N12,–,–,> 25,> 95,> 95
CC(C)OC(=O)c1cccc(NC(=O)[C@@H]2C[C@H](SC3=C(C(=O)O)N4C(=O)[C@H]([C@@H](C)O)[C@H]4[C@H]3C)CN2)c1,–,–,> 25,> 95,> 95
CCCCCCCCCCCCCCCCOC(=O)C1=C(S[C@@H]2CN[C@H](C(=O)Nc3cccc(C(=O)OCCCCCCCCCCCCCCCC)c3)C2)[C@H](C)[C@@H]2[C@@H]([C@@H](C)O)C(=O)N12,89,89,> 25,> 95,> 95
CCOC(=O)C1=C(S[C@H]2C[C@@H](C(=O)Nc3cccc(C(=O)OCC)c3)N(Cc3oc(=O)oc3C)C2)[C@H](C)[C@@H]2[C@@H]([C@@H](C)O)C(=O)N12,0,19,> 25,> 95,> 95

# Other lines, results leading:
"remaining at 1 h, 50 µM [1] [%]","remaining at 1 h, 50 µM [2] [%]","degraded at 1 h, 1 µM [3] [%]","remaining at 3 h, 50 µM [4] [%]","remaining at 3 h, 50 µM [5] [%]",SMILES
0,53,> 25,> 95,> 95,C[C@@H](O)[C@H]1C(=O)N2C(C(=O)O)=C(S[C@@H]3CN[C@H](C(=O)Nc4cccc(C(=O)OCOC(=O)C(C)(C)C)c4)C3)[C@H](C)[C@H]12
0,26,> 25,> 95,> 95,CC(C)C(=O)OCOC(=O)c1cccc(NC(=O)[C@@H]2C[C@H](SC3=C(C(=O)O)N4C(=O)[C@H]([C@@H](C)O)[C@H]4[C@H]3C)CN2)c1
0,20,> 25,> 95,> 95,C[C@@H](O)[C@H]1C(=O)N2C(C(=O)OCOC(=O)C3CCCCC3)=C(S[C@@H]3CN[C@H](C(=O)Nc4cccc(C(=O)O)c4)C3)[C@H](C)[C@H]12
0,0,> 25,> 95,> 95,CC(=O)OCOC(=O)C1=C(S[C@@H]2CN[C@H](C(=O)Nc3cccc(C(=O)OCOC(C)=O)c3)C2)[C@H](C)[C@@H]2[C@@H]([C@@H](C)O)C(=O)N12
2,46,> 25,> 95,> 95,CC(OC(=O)C1=C(S[C@@H]2CN[C@H](C(=O)Nc3cccc(C(=O)OC(C)OC(=O)C(C)(C)C)c3)C2)[C@H](C)[C@@H]2[C@@H]([C@@H](C)O)C(=O)N12)OC(=O)C(C)(C)C (stereo not given in full)
0,40,> 25,> 95,> 95,C[C@@H](O)[C@H]1C(=O)N2C(C(=O)OCOC(=O)OC(C)(C)C)=C(S[C@@H]3CN[C@H](C(=O)Nc4cccc(C(=O)O)c4)C3)[C@H](C)[C@H]12
0,0,> 25,> 95,> 95,COC(=O)OCOC(=O)C1=C(S[C@@H]2CN[C@H](C(=O)Nc3cccc(C(=O)OCOC(=O)OC)c3)C2)[C@H](C)[C@@H]2[C@@H]([C@@H](C)O)C(=O)N12
0,33,> 25,> 95,> 95,COC(=O)OCOC(=O)C1=C(S[C@@H]2CN[C@H](C(=O)Nc3cccc(C(=O)O)c3)C2)[C@H](C)[C@@H]2[C@@H]([C@@H](C)O)C(=O)N12
0,12,> 25,> 95,> 95,Cc1oc(=O)oc1COC(=O)c1cccc(NC(=O)[C@@H]2C[C@H](SC3=C(C(=O)O)N4C(=O)[C@H]([C@@H](C)O)[C@H]4[C@H]3C)CN2)c1
–,–,> 25,> 95,> 95,CCOC(=O)C1=C(S[C@@H]2CN[C@H](C(=O)Nc3cccc(C(=O)O)c3)C2)[C@H](C)[C@@H]2[C@@H]([C@@H](C)O)C(=O)N12
7,80,> 25,> 95,> 95,C[C@@H](O)[C@H]1C(=O)N2C(C(=O)OCC(F)(F)F)=C(S[C@@H]3CN[C@H](C(=O)Nc4cccc(C(=O)O)c4)C3)[C@H](C)[C@H]12
–,–,> 25,> 95,> 95,C[C@@H](O)[C@H]1C(=O)N2C(C(=O)O)=C(S[C@@H]3CN[C@H](C(=O)Nc4cccc(C(=O)OCC(F)(F)F)c4)C3)[C@H](C)[C@H]12
0,4,> 25,> 95,> 95,C[C@@H](O)[C@H]1C(=O)N2C3=C(S[C@@H]4CN[C@@H](C4)C(=O)Nc4cccc(c4)C(=O)OCCCCOC3=O)[C@H](C)[C@H]12

# Source: ChEMBL document CHEMBL3351346, “Design, synthesis, structure-function relationship, bioconversion, and pharmacokinetic evaluation of ertapenem prodrugs” (J Med Chem, 2014)
